# Data published in ChEMBL document CHEMBL4673340 (J Med Chem, 2020).
# Activity calls are given as the source filed them. The calls are words filed in the database; no cut-off is given here.
# Columns and labels:
# [1] = biological target: Poly [ADP-ribose] polymerase 2 (Homo sapiens, UniProt Q9UGN5); experiment: Inhibition of PARP-2 (unknown origin) pre-incubated for 30 mins before addition of activated DNA and NAD by chemiluminescent assay
# [2] = AUC (0 to 24 hrs) in rat at 5 mg/kg, po by LC-MS/MS analysis; assay type: ADME, organism-based; set-up: time < 24 hr, route oral, dose 5 mg/kg; conditions: in vivo
# [3] = Clearance in mouse liver microsomes; assay type: ADME, Microsome; conditions: read-out: CLH
# [4] = biological target: hERG (KCNH2) (Homo sapiens, UniProt Q12809); experiment: Inhibition of human ERG activity at 20 uM by functional cellular assay
# Sequence of hERG (KCNH2) (Q12809 whole entry): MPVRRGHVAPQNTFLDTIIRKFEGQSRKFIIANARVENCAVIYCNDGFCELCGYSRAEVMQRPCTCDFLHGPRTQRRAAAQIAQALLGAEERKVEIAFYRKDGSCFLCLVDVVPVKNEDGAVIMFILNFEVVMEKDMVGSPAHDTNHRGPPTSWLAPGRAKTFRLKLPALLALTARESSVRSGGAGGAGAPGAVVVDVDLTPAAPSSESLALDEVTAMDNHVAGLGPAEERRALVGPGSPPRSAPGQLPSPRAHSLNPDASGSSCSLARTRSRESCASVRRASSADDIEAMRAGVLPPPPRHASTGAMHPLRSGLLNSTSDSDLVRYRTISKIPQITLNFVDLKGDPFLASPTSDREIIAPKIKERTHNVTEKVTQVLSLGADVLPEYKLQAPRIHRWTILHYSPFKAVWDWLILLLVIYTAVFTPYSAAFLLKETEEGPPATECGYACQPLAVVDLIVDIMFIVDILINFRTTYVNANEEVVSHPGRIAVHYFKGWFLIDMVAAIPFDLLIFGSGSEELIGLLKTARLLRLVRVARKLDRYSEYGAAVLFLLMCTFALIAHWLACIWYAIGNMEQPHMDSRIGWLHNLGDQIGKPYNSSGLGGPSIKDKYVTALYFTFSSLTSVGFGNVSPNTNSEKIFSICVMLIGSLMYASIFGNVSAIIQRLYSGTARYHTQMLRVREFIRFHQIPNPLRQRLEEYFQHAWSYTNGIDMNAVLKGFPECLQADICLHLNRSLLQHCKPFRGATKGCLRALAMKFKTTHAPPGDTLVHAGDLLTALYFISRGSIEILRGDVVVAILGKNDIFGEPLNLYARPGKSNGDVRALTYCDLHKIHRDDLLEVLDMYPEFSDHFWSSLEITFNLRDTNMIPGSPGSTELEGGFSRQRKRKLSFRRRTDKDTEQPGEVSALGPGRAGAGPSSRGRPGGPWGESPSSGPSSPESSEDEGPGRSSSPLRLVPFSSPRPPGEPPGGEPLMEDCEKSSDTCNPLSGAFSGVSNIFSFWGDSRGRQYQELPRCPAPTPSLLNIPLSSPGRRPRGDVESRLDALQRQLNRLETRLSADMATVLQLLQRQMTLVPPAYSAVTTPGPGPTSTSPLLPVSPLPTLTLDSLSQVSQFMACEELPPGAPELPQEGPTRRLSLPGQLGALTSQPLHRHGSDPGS
# [5] = Oral bioavailability in Sprague-Dawley rat at 5 mg/kg by LC-MS/MS analysis; assay type: ADME, organism-based; conditions: in vivo
# Method in brief: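 Pharmacokinetics in Sprague-Dawley rats, three per group. iv 2 mg/kg in 38% DMA in water; po 5 mg/kg. Plasma was protein-precipitated, diluted with water and analysed by LC-MS/MS using an acetonitrile/0.1% formic acid gradient. Values are means of three rats.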
# [6] = Clearance in rat at 5 mg/kg, po by LC-MS/MS analysis; assay type: ADME, organism-based; conditions: in vivo
# [7] = biological target: T1, Poly [ADP-ribose] polymerase 1 (Homo sapiens, UniProt P09874); experiment: Inhibition of PARP-1 in human HeLa cells incubated for 18 hrs in presence of H2O2; assay type: cell-based
# T1 sequence (P09874 whole entry, the tested form may be a part): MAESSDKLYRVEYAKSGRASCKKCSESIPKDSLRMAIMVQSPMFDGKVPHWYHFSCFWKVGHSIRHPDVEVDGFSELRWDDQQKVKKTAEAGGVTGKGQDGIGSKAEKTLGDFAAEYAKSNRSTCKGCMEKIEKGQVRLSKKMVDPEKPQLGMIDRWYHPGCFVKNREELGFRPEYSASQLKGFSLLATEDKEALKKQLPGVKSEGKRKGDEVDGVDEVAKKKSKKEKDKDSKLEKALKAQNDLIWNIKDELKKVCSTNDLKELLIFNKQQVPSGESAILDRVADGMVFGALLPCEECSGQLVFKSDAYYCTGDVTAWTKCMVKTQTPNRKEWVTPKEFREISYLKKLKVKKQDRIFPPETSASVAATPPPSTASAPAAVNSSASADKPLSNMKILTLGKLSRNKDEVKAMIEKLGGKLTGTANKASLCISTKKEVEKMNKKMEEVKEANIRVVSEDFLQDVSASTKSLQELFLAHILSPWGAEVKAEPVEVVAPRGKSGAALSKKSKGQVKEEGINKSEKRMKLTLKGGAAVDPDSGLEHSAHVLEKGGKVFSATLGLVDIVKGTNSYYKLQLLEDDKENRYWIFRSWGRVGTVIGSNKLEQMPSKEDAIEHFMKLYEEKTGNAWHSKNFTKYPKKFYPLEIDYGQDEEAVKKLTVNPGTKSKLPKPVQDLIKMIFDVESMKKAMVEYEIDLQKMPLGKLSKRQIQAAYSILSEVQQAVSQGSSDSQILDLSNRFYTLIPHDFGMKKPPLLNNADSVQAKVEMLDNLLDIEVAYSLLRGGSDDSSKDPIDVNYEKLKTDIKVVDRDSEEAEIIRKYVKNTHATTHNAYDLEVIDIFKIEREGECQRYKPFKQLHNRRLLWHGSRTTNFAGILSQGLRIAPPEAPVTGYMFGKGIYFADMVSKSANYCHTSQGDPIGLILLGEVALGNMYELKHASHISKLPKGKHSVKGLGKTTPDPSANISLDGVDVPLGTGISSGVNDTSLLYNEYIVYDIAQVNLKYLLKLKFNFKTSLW
# [8] = biological target: T1, Poly [ADP-ribose] polymerase 1; experiment: Inhibition of human PARP-1 catalytic domain (662 to 1011 residues) expressed in Escherichia coli BL21(DE3) cells pre-incubated for 30 mins before addition of activated DNA and NAD by fluorescence based assay
# [9] = Solubility of the compound; assay type: physicochemical
# [10] = test system: MDA-MB-436; experiment: Antitumor activity against human MDA-MB-436 cells xenografted in BALB/c nude mouse assessed as inhibition of tumor growth at 25 to 50 mg/kg, po BID for 28 days followed by treatment was interruption and monitored for additional 2 months; assay type: functional, organism-based; conditions: dose 25-50 mg/kg, time 28.0 day
# Method in brief: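 Female 8-week-old BALB/c nude mice receive 5 × 10⁶ cells in PBS:Matrigel 1:1 subcutaneously in the right flank. […] Tumors are then monitored 2 more months. Caliper volume V = 0.5ab² is taken twice weekly.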
# [11] = test system: NCI-H209; experiment: Antitumor activity against human NCI-H209 cells xenografted in BALB/c nude mouse assessed as inhibition of tumor growth at 50 mg/kg, po QD for 5 consecutive days at start of study and again 14 days later; assay type: functional, organism-based; conditions: time 19.0 day
# Method in brief: (§1)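 Female BALB/c nude mice are implanted subcutaneously with 1 × 10⁷ H209 cells in cold PBS. At ~175 mm³ they are randomized into four groups of 8. TMZ is given orally in 0.5% MC at 10 mL/kg, QD on days 1–5 and 15–19. Caliper tumor volume (0.5ab²) is measured twice weekly and reported as mean ± SEM.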
# [12] = test system: NCI-H209; experiment: Antitumor activity against human NCI-H209 cells xenografted in BALB/c nude mouse assessed as PR rate at 50 mg/kg, po QD for 5 consecutive days at start of study and again 14 days later; assay type: functional; conditions: time 19 day; method in brief: as §1
# [13] = test system: NCI-H209; experiment: Antitumor activity against human NCI-H209 cells xenografted in BALB/c nude mouse assessed as tumor relapse at 50 mg/kg, po QD for 5 consecutive days at start of study and again 14 days later and measured after 48 days; assay type: functional, organism-based; conditions: time 19.0 day; method in brief: as §1
# Sequence of Poly [ADP-ribose] polymerase 2 (Q9UGN5 whole entry): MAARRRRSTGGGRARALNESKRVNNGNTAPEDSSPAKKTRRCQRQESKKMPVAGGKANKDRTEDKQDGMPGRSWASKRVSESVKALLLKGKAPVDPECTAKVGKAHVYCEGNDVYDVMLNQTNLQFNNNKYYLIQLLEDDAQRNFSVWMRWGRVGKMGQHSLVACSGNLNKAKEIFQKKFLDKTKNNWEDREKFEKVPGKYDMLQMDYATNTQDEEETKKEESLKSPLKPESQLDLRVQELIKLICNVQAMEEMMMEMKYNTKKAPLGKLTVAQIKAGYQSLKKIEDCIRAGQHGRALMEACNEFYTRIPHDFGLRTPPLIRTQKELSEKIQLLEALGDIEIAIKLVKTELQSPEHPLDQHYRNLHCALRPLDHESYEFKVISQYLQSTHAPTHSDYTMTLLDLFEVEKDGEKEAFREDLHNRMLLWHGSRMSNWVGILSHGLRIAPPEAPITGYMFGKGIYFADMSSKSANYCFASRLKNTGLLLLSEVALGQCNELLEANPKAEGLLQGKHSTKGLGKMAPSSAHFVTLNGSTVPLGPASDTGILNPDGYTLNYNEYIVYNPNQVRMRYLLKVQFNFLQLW
SMILES,inhibition at 20 µM [4] [%],EC50 [7] [nM],IC50 [8] [nM],further results
O=C1NN=C2CC(c3ccccc3)Cc3[nH]c4cc(F)cc1c4c32 (stereo not drawn),,,,IC50 [1]: 1.8 nM
CC(C)N1CC2=NNC(=O)c3cccc4[nH]c(c2c34)C1,39,,,AUC(0-t) at 24 h [2]: 141 ng·h/mL; CLint scaled [3]: 174 mL/min/kg; bioavailability [5]: 19%; CL/F [6]: 114 mL/min/kg
CN1CC2=NNC(=O)c3cc(F)cc4[nH]c(c2c34)C1,,,,CLint scaled [3]: 275 mL/min/kg
CC1CC2=NNC(=O)c3cc(F)cc4[nH]c(c2c34)C1 (stereo not drawn),,2.7,4.9,IC50 [1]: 1.3 nM
CC1(C)CC2=NNC(=O)c3cccc4c3c2c(n4CCO)C1,,176,,
CC1(C)CC2=NNC(=O)c3cc(F)cc4[nH]c(c2c34)C1,32,,,
CC1(C)CCc2[nH]c3cc(F)cc4c3c2C1=NNC4=O,,45.5,28.8,
O=C1NN=C2CN(C(=O)C3CC3)Cc3[nH]c4cccc1c4c32,12,,,CLint scaled [3]: 250 mL/min/kg; CL/F [6]: 114 mL/min/kg
CC(C)C1CC2=NNC(=O)c3cc(F)cc4[nH]c(c2c34)C1 (stereo not drawn),,,,IC50 [1]: 0.7 nM
CCN(CC)CCn1c2c3c4c(cccc41)C(=O)NN=C3CC(C)(C)C2,95,,,solubility [9]: Soluble
CN(C)CCn1c2c3c4c(cc(F)cc41)C(=O)NN=C3CC(C)(C)C2,73,,,solubility [9]: Soluble; IC50 [1]: 0.3 nM
CC1(C)CC2=NNC(=O)c3cccc4c3c2c(n4CCN2CCCC2)C1,97,,,solubility [9]: Soluble
O=C1NN=C2CCCCc3[nH]c4cc(F)cc1c4c32,,,,IC50 [1]: 0.7 nM
CC(C)(N)C(=O)N1CC2=NNC(=O)c3cccc4[nH]c(c2c34)C1,43,,,
CN(C)CCn1c2c3c4c(cccc41)C(=O)NN=C3CC(C)(C)C2,77,,,solubility [9]: Soluble; IC50 [1]: 0.3 nM
CC1(C)CC2=NNC(=O)c3cccc4c3c2c(n4CCN2CCCCC2)C1,92,,,solubility [9]: Soluble
CC12CCCN1Cc1[nH]c3cc(F)cc4c3c1C2=NNC4=O (stereo not drawn),,54.7,73,
NC1(C(=O)N2CC3=NNC(=O)c4cc(F)cc5[nH]c(c3c45)C2)CC1,,22,9.9,
O=C1NN=C2CN(C(=O)[C@@H]3CCCN3)Cc3[nH]c4cc(F)cc1c4c32,,11.7,6.6,
O=C1NN=C2CN(S(=O)(=O)C3CC3)Cc3[nH]c4cc(F)cc1c4c32,,9.3,8,
O=C1NN=C2CN(C(=O)C3(c4ccccc4)CC3)Cc3[nH]c4cc(F)cc1c4c32,,24.1,28.1,CL/F [6]: 71 mL/min/kg
CNCCn1c2c3c4c(cccc41)C(=O)NN=C3CC(C)(C)C2,,0.5,7,
CC1(C)C(=O)C2=NNC(=O)c3cc(F)cc4[nH]c(c2c34)C1=O,,76.1,13.1,
CC1(C(=O)N2CC3=NNC(=O)c4cc(F)cc5[nH]c(c3c45)C2)CC1,,15.4,9.8,
O=C1NN=C2CN(C(=O)C3(O)CC3)Cc3[nH]c4cc(F)cc1c4c32,,3.5,4.7,
CC1(C)C(C(=O)N2CC3=NNC(=O)c4cc(F)cc5[nH]c(c3c45)C2)C1(C)C,,16.6,17.9,
O=C(c1cc(Cc2n[nH]c(=O)c3ccccc23)ccc1F)N1CCN(C(=O)C2CC2)CC1 [OLAPARIB],,,,TGI [10]: Active; bioavailability [5]: 10%
Cn1nnc2c(C(N)=O)ncn2c1=O [TEMOZOLOMIDE],,,,TGI [11]: Active; Activity [12]: 13%; Activity [13]: inactive
